Laboratory results: ChEMBL document CHEMBL4043093, “2-Oxo-3, 4-dihydropyrimido[4, 5-d]pyrimidinyl derivatives as new irreversible pan fibroblast growth factor receptor (FGFR) inhibitors” (Eur J Med Chem, 2017)

Legend:
[1] = system: ALK tyrosine kinase receptor (Homo sapiens), Q9UM73 [C1156Y]; assay: Inhibition of wild-type human partial length ALK C1156Y mutant (I1088 to E1409 residues) expressed in HEK293 cells assessed as residual activity at 1000 nM after 30 mins by Kinomescan method relative to control; type: cell-based
[2] = biological target: RAC-gamma serine/threonine-protein kinase (Homo sapiens) (UniProt Q9Y243); assay: Inhibition of wild-type human partial length AKT3 expressed in Escherichia coli BL21 assessed as residual activity at 1000 nM after 30 mins by Kinomescan method relative to control
[3] = biological target: Maternal embryonic leucine zipper kinase (Homo sapiens) (UniProt Q14680); assay: Inhibition of wild-type human full length MELK (M1 to V651 residues) expressed in Escherichia coli BL21 assessed as residual activity at 1000 nM after 30 mins by Kinomescan method relative to control
Outline: (§1)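 Single-concentration screen at 1 µM across a 456-kinase KINOMEscan panel. The read-out is Percent Control for each kinase.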

[4] = biological target: Serine/threonine-protein kinase 38 (Homo sapiens) (UniProt Q15208); assay: Inhibition of wild-type human partial length NDR1 (N33 to E449 residues) expressed in HEK293 cells assessed as residual activity at 1000 nM after 30 mins by Kinomescan method relative to control; type: cell-based
[5] = system: Epidermal growth factor receptor (Homo sapiens), P00533 [UNDEFINED MUTATION]; assay: Inhibition of human partial length EGFR E746-A750del mutant expressed in Escherichia coli BL21 assessed as residual activity at 1000 nM after 30 mins by Kinomescan method relative to control
Outline: (§2)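 KINOMEscan binding panel of 456 kinases, with the test compound at a single concentration of 1 µM. Read-out is Percent Control.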

[6] = system: Mast/stem cell growth factor receptor Kit (Homo sapiens), P10721 [A829P]; assay: Inhibition of human partial length KIT A829P mutant (I571 to D952 residues) expressed in HEK293 cells assessed as residual activity at 1000 nM after 30 mins by Kinomescan method relative to control; type: cell-based; outline: as §2
[7] = biological target: Tyrosine-protein kinase receptor TYRO3 (Homo sapiens) (UniProt Q06418); assay: Inhibition of wild-type human partial length TYRO3 (S497 to T814 residues) expressed in Escherichia coli BL21 assessed as residual activity at 1000 nM after 30 mins by Kinomescan method relative to control
[8] = biological target: Tyrosine-protein kinase Fes/Fps (Homo sapiens) (UniProt P07332); assay: Inhibition of wild-type human partial length FES (I527 to R822 residues) expressed in Escherichia coli BL21 assessed as residual activity at 1000 nM after 30 mins by Kinomescan method relative to control
SW780 = assay: Antiproliferative activity against human FGFR3-amplified SW780 cells after 5 days by SRB assay; conditions: SW780, 120 h
[9] = system: Tyrosine-protein kinase ABL1 (Homo sapiens), P00519 [H396P]; assay: Inhibition of human phosphorylated ABL1 H396P mutant (S229 to K512 residues) expressed in HEK293 cells assessed as residual activity at 1000 nM after 30 mins by Kinomescan method relative to control; type: cell-based
Outline: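 Single-point screen at a fixed 1 µM, run within a 456-kinase DiscoveRx KINOMEscan panel. Each kinase's read-out is Percent Control, i.e. signal relative to a control without compound. Hits were scored by a Percent Control < 35 cut-off, and an S(35) selectivity score was calculated across the non-mutant kinases.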

[10] = biological target: Tyrosine-protein kinase Lyn (Homo sapiens) (UniProt P07948); assay: Inhibition of wild-type human partial length LYN (C219 to Q511 residues) expressed in Escherichia coli BL21 assessed as residual activity at 1000 nM after 30 mins by Kinomescan method relative to control
[11] = system: Phosphatidylinositol 4,5-bisphosphate 3-kinase catalytic subunit alpha isoform (Homo sapiens), P42336 [C420R]; assay: Inhibition of human partial length PIK3CA C420R mutant (R108 to N1068 residues) expressed in HEK293 cells assessed as residual activity at 1000 nM after 30 mins by Kinomescan method relative to control; type: cell-based; outline: as §2
[12] = system: Receptor-type tyrosine-protein kinase FLT3 (Homo sapiens), P36888 [N841I]; assay: Inhibition of human partial length FLT3 N841I mutant (V592 to Y969 residues) expressed in Escherichia coli BL21 assessed as residual activity at 1000 nM after 30 mins by Kinomescan method relative to control; outline: as §2
[13] = biological target: Myosin light chain kinase 2, skeletal/cardiac muscle (Homo sapiens) (UniProt Q9H1R3); assay: Inhibition of wild-type human partial length MYLK2 (D258 to K570 residues) expressed in Escherichia coli BL21 assessed as residual activity at 1000 nM after 30 mins by Kinomescan method relative to control
[14] = biological target: LIM domain kinase 1 (Homo sapiens) (UniProt P53667); assay: Inhibition of wild-type human full length LIMK1 (M1 to D647 residues) expressed in Escherichia coli BL21 assessed as residual activity at 1000 nM after 30 mins by Kinomescan method relative to control; outline: as §1
[15] = biological target: Epidermal growth factor receptor (Homo sapiens) (UniProt P00533); assay: Inhibition of wild-type human partial length EGFR (R669 to V1011 residues) expressed in Escherichia coli BL21 assessed as residual activity at 1000 nM after 30 mins by Kinomescan method relative to control
[16] = system: ALK tyrosine kinase receptor (Homo sapiens), Q9UM73 [L1196M]; assay: Inhibition of wild-type human partial length ALK L1196M mutant (I1088 to E1409 residues) expressed in HEK293 cells assessed as residual activity at 1000 nM after 30 mins by Kinomescan method relative to control; type: cell-based
[17] = biological target: Beta-adrenergic receptor kinase 1 (Homo sapiens) (UniProt P25098); assay: Inhibition of wild-type human full length GRK2 (M1 to L689 residues) expressed in HEK293 cells assessed as residual activity at 1000 nM after 30 mins by Kinomescan method relative to control; type: cell-based; outline: as §1
[18] = biological target: Serine/threonine-protein kinase WNK2 (Homo sapiens) (UniProt Q9Y3S1); assay: Inhibition of wild-type human partial length WNK2 (V47 to D482 residues) expressed in HEK293 cells assessed as residual activity at 1000 nM after 30 mins by Kinomescan method relative to control; type: cell-based
[19] = biological target: cGMP-dependent protein kinase 1 (Homo sapiens) (UniProt Q13976); assay: Inhibition of wild-type human partial length PRKG1 (L339 to F686 residues) expressed in Escherichia coli BL21 assessed as residual activity at 1000 nM after 30 mins by Kinomescan method relative to control
[20] = biological target: SNF-related serine/threonine-protein kinase (Homo sapiens) (UniProt Q9NRH2); assay: Inhibition of wild-type human partial length SNRK (M1 to E339 residues) expressed in HEK293 cells assessed as residual activity at 1000 nM after 30 mins by Kinomescan method relative to control; type: cell-based
[21] = biological target: Serine/threonine-protein kinase WNK3 (Homo sapiens) (UniProt Q9BYP7); assay: Inhibition of wild-type human partial length WNK3 (M1 to D434 residues) expressed in HEK293 cells assessed as residual activity at 1000 nM after 30 mins by Kinomescan method relative to control; type: cell-based

Chain of Serine/threonine-protein kinase WNK2 (Homo sapiens) (Q9Y3S1 whole entry, the tested form may be a part): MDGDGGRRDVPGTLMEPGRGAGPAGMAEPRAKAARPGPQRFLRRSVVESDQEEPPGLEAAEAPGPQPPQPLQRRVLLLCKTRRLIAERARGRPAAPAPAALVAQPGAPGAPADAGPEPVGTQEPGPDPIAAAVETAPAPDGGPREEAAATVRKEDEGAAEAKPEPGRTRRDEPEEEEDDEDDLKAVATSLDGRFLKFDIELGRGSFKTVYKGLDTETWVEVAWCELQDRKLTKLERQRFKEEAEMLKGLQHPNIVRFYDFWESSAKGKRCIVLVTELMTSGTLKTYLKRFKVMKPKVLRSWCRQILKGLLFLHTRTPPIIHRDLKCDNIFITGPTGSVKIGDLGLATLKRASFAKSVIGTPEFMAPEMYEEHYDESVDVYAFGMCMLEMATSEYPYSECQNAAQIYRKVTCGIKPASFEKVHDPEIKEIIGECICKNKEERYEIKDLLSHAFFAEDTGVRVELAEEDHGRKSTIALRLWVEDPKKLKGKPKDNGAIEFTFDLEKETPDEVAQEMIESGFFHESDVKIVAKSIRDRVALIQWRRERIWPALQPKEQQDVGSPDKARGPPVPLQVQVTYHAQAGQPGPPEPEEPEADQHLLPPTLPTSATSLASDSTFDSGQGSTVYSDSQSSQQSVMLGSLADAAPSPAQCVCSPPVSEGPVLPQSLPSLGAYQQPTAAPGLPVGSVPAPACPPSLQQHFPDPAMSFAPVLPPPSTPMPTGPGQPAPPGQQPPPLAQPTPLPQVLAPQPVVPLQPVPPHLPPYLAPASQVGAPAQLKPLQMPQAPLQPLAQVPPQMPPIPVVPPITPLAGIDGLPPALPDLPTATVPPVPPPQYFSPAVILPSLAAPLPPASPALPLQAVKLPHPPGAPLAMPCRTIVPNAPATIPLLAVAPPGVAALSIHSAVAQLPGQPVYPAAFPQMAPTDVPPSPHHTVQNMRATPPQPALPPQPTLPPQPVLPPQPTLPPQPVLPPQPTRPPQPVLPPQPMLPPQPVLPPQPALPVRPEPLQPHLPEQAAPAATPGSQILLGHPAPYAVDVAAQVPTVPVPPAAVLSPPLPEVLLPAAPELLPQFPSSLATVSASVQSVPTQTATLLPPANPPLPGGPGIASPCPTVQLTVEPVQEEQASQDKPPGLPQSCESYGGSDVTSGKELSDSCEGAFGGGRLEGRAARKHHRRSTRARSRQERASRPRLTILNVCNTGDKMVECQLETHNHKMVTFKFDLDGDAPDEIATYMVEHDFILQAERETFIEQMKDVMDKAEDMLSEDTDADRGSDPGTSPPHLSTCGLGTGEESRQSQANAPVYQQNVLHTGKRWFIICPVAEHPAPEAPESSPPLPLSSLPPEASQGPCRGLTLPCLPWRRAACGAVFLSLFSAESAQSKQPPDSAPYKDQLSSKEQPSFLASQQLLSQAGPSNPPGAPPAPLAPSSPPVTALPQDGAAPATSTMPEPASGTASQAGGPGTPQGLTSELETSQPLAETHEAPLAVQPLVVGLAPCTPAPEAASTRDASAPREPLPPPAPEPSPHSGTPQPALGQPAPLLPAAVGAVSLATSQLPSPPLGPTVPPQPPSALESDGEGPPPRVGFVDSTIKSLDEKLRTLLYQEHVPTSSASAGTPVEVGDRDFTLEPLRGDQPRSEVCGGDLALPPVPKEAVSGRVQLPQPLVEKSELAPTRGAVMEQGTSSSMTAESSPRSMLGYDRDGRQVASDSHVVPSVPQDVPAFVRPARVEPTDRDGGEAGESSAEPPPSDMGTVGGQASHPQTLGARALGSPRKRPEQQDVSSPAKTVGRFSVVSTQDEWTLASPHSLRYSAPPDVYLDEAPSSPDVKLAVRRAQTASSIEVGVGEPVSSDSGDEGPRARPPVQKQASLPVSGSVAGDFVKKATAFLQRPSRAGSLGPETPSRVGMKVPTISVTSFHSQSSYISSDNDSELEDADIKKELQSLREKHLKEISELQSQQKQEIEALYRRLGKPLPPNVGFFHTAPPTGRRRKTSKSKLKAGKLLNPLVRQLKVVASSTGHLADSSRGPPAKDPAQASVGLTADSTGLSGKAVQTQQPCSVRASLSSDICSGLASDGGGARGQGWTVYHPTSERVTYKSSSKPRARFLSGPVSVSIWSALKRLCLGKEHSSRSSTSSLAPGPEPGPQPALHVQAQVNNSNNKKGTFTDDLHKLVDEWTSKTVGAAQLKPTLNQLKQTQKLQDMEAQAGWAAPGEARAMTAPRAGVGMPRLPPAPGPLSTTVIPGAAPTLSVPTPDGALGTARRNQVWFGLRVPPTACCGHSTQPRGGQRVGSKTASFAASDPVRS
Chain of Phosphatidylinositol 4,5-bisphosphate 3-kinase catalytic subunit alpha isoform (Homo sapiens), P42336 [C420R] (P42336 whole entry C420R, the tested form may be a part, canonical isoform): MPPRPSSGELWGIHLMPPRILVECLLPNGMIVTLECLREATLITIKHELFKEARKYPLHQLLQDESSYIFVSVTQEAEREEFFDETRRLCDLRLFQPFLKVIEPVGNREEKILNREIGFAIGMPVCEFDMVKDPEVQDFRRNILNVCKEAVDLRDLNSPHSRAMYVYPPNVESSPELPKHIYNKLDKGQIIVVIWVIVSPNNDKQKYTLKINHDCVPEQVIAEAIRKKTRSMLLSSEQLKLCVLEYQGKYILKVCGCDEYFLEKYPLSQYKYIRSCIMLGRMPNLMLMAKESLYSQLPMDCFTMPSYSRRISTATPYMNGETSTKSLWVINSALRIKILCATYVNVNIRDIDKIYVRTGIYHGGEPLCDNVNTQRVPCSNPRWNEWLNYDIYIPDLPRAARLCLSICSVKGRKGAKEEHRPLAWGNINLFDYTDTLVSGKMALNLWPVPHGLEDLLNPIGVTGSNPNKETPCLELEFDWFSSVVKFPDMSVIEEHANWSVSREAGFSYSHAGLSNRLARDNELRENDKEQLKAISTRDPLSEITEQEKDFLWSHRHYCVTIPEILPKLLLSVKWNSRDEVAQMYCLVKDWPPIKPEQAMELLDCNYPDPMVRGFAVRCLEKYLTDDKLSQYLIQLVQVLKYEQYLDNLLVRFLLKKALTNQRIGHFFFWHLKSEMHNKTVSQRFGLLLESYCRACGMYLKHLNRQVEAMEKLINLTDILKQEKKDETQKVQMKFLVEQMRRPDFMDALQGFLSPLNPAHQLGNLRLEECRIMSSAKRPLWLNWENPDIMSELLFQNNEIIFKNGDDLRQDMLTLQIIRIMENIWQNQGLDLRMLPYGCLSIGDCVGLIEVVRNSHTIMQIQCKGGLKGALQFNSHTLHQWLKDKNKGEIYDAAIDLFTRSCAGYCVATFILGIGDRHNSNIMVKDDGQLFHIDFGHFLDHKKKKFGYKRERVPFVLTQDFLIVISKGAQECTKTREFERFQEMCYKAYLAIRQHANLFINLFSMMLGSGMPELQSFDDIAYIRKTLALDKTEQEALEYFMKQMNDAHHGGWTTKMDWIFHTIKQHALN
Chain of ALK tyrosine kinase receptor (Homo sapiens), Q9UM73 [L1196M] (Q9UM73 whole entry L1196M, looked up, the tested form may be a part): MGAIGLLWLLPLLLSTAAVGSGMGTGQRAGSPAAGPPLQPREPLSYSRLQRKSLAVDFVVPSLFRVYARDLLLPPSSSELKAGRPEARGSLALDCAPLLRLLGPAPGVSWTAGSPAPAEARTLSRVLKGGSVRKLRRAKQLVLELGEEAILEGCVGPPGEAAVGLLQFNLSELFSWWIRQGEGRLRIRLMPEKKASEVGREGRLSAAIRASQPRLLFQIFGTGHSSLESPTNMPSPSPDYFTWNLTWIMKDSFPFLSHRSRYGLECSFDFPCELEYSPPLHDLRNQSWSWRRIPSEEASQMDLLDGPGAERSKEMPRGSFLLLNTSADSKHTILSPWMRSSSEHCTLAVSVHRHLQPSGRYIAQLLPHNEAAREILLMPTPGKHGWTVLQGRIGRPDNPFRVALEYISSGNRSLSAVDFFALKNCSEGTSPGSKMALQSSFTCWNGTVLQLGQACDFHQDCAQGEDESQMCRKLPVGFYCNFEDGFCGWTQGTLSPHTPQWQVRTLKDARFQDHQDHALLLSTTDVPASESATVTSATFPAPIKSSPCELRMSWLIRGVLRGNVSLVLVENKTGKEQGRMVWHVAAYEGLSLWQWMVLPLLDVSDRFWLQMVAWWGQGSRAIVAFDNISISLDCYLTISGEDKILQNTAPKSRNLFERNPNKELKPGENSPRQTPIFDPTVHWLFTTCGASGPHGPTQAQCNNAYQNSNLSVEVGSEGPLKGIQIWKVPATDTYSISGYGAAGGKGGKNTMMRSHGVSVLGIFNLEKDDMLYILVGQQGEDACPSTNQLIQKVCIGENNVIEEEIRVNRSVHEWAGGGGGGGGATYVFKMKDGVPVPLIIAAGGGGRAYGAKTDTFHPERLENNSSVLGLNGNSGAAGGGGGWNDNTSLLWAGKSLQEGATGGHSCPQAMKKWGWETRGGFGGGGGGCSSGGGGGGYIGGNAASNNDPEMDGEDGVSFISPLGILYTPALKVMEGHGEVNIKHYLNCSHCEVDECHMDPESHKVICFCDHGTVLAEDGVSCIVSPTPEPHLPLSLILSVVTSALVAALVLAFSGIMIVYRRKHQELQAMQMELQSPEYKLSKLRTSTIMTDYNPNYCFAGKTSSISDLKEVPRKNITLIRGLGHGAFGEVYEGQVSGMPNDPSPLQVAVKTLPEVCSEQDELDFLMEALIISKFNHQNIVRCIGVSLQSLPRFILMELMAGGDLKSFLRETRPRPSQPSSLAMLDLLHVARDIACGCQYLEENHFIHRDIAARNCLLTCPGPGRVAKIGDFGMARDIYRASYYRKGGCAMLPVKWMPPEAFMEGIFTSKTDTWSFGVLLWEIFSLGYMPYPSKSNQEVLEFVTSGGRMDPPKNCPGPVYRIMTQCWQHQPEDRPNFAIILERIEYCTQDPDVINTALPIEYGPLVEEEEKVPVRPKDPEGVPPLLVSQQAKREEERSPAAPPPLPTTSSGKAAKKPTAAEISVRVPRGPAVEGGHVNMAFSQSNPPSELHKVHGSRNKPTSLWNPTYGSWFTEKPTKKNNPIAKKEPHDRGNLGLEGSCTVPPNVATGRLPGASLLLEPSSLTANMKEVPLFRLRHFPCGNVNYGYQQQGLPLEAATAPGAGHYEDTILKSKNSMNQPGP
Chain of ALK tyrosine kinase receptor (Homo sapiens), Q9UM73 [C1156Y] (Q9UM73 whole entry C1156Y, looked up, the tested form may be a part): as the sequence (Q9UM73 whole entry L1196M, looked up, the tested form may be a part) above, with C1156Y, M1196L counted along it

COc1cc(OC)c(Cl)c(N2Cc3cnc(Nc4ccc(F)cc4)nc3N(C3CCN(C(=O)/C=C/CN(C)C)CC3)C2=O)c1Cl
Activity [1]: 68% | Activity [2]: 96% | Activity [3]: 100% | Activity [4]: 100% | Activity [5]: 100% | Activity [6]: 30% | Activity [7]: 57% | Activity [8]: 40% | IC50 (SW780): 16.1 nM | Activity [9]: 42% | Activity [10]: 7.6% | Activity [11]: 100% | Activity [12]: 88% | Activity [13]: 82% | Activity [14]: 100% | Activity [15]: 91% | Activity [16]: 92% | Activity [17]: 87% | Activity [18]: 96% | Activity [19]: 100% | Activity [20]: 100% | Activity [21]: 86%
